Reference: ChEMBL document CHEMBL4819086, “Discovery of neuroprotective agents that inhibit human prolyl hydroxylase PHD2” (Bioorg Med Chem, 2021)

Assays:
Egl nine homolog 1 = Egl nine homolog 1 (Homo sapiens, UniProt Q9GZT9); test: Inhibition of recombinant human PHD2 (181 to 426 residues) using DLDLEMLAPYIPMDDDFQL peptide as substrate preincubated for 15 mins followed by substrate addition and measured after 15 mins by Q-TOF mass spectrometric analysis
In short: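 Catalytic domain tPHD2 181–426 at 150 nM final in 50 mM Tris.Cl pH 7.5, 50 mM NaCl, with 0.5% DMSO. Substrate is CODD peptide (C-terminal amide). Enzyme equilibrated with compound for 15 min, then substrate with 2-oxoglutarate added and reacted for 15 min. Hydroxylated product measured by C4 SPE-MS. 11-point 3-fold titrations, normalised to no-enzyme control, IC50 by non-linear regression.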

SH-SY5Y [1] = test: Cytotoxicity against human SH-SY5Y cells assessed as reduction in cell viability upto 100 uM incubated for 24 hrs by MTT assay; type: cell-based
In short: (§1)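 SH-SY5Y neuroblastoma cells, undifferentiated, grown in DMEM/F12 (43.5% each) with 10% FBS, pyruvate and glutaMAX at 37 C, 5% CO2. Cells harvested at 85–95% confluence and seeded for MTT, treated over 1–100 µM. MTT (0.1 mg/mL) added for 3 h at 37 C. Formazan dissolved in DMSO and read at 570 nm. Normalised to MEM vehicle (100%) and 0.25% triton X-100 (0%) controls.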

SH-SY5Y [2] = test: Neuroprotective activity against H2O2-induced oxidative stress in human SH-SY5Y cells assessed as reduction in rate of cell death pretreated for 2 hrs followed by H2O2 challenge by phase contrast microscopic analysis; type: functional, cell-based
In short: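 SH-SY5Y cells pretreated with compound for 2 h (3–10 or 10–50 µM), then given 50 µM H2O2. Dead cells counted manually on phase-contrast images. Mean ± SEM from 4 separate cultures, one-way ANOVA with Dunnett's test.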

SH-SY5Y [3] = test: Cytotoxicity against human SH-SY5Y cells assessed as reduction in cell viability at 100 uM incubated for 24 hrs by MTT assay; type: cell-based; in short: as §1

Sequence of Egl nine homolog 1 (Q9GZT9 whole entry, the tested form may be a part): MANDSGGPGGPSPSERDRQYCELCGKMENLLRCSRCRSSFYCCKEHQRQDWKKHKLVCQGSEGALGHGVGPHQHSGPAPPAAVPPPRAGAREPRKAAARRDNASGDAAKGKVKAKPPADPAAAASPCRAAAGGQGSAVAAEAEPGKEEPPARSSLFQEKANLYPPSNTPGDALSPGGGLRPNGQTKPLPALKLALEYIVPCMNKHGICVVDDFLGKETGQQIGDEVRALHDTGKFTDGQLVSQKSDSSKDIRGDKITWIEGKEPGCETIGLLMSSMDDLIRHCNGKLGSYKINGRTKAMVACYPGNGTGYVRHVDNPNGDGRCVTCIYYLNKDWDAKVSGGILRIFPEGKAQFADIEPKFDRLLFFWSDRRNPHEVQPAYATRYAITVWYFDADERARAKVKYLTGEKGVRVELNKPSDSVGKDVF

Compound | IC50 (Egl nine homolog 1) [µM] | other results
Cc1nc(Sc2ncccc2C(=O)O)n[nH]1 | 4.09 | Activity (SH-SY5Y [1]): Non-Toxic; Activity (SH-SY5Y [2]): Dose-Dependent Effect
CSCCC(CO)NC(=O)Cn1nc(-n2nc(C)cc2C)ccc1=O (stereo unspecified) | > 100 | –
O=C1c2ccc3c4c(ccc(c24)C(=O)N1NC(=O)C(F)(F)F)CC3 | > 100 | –
Cc1ccc(-n2nc3c(SCC(=O)O)nnc(C)c3c2C)cc1 | 26 | Activity (SH-SY5Y [3]): Toxic; Activity (SH-SY5Y [2]): Dose-Dependent Effect
C=CCN(CC=C)Cc1c(C)nc2ccccc2c1O | > 100 | –
COC(=O)c1c(NC(=O)C2C(C(=O)O)[C@@H]3C=C[C@H]2CC3)sc(C)c1C (stereo partly specified) | 77.7 | –
Cc1c(Br)c(C(=O)Nc2ccc(Cl)cc2C(F)(F)F)nn1C | > 100 | –
COCc1cc(O)nc(Nc2nc(C)c3ccc(C)cc3n2)n1 | > 100 | –
O=C(O)CCCN1C(=O)[C@@H]2[C@H](C1=O)[C@H]1C=C[C@@H]2C1 | > 100 | –
COc1cccc(NC(=O)COc2ccccc2P(=O)(O)O)c1 | > 100 | –
O=C(Nc1ccccc1-c1nc2ccccc2c(=O)o1)C(F)(F)F | > 100 | –
O=C(O)c1cccc(NS(=O)(=O)c2cccc3cccnc23)c1 | > 100 | –
CC(C)c1nc2cc(NC(=O)CCn3cnnn3)ccc2n1C | > 100 | –
Cc1cc(NC(=O)c2nn(C)c(C)c2[N+](=O)[O-])no1 | > 100 | –
O=C(CCn1cnnn1)N1CCC(O)(c2cccc(C(F)(F)F)c2)CC1 | > 100 | –
Cn1nc(C(=O)Nc2ccccc2Cl)cc1C(=O)O | > 100 | –
O=S(=O)(Nc1cc(C(F)(F)F)ccc1Cl)c1cccc2cccnc12 | > 100 | –
